The values below come from ChEMBL document CHEMBL4152262, “Design, synthesis and evaluation of novel multi-target-directed ligands for treatment of Alzheimer's disease based on coumarin and lipoic acid scaffolds” (Eur J Med Chem, 2018).

The nature of assay [1]: Metal chelating activity assessed as mole fraction of compound required to show 2:1 stoichiometry for compound-Cu2+ complex at 40 uM after 30 mins by UV titration method. A digest of the protocol: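 Molar ratio method: 2.5 mL of 40 µM ligand in methanol titrated with CuCl2 (1000 µM in methanol) in 0.01 mL steps. Absorbance at 365 nm plotted against mole fraction; stoichiometry read from where the two straight lines cross.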

Assay [2] deals with Acetylcholinesterase (Electrophorus electricus, UniProt O42275). The experiment in a line: Inhibition of electric eel AChE using acetylthiocholine iodide as substrate pretreated for 5 mins followed by substrate addition by Ellman's method.
Assay [3] addresses Acetylcholinesterase (Electrophorus electricus) (UniProt O42275). The experiment in a line: Mixed-type inhibition of electric eel AChE using varying levels of acetylthiocholine iodide as substrate pretreated for 5 mins followed by substrate addition by Lineweaver-Burk plot analysis. Put shortly:
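Electric eel AChE (5 IU/mL) by Ellman method in 0.1 M phosphate buffer pH 8.0 with DTNB. Inhibitor was preincubated 5 min, then acetylthiocholine iodide was added at different concentrations. Absorbance followed at 412 nm. Inhibition type from reciprocal Lineweaver-Burk plots; Ki from a secondary replot of slope vs inhibitor concentration.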

Assay [4] has as its target Amyloid-beta precursor protein (Homo sapiens) (UniProt P05067). In words: Inhibition of amyloid beta (1 to 42) (unknown origin) self-induced aggregation at 100 uM incubated for 48 hrs by thioflavin-T fluorescence assay relative to control.
Assay [5] deals with PC-12. In words: Neuroprotection against H2O2-induced cell death in rat PC12 cells assessed as cell viability at 50 uM preincubated for 3 hrs followed by H2O2 stimulation measured after 2 hrs by MTT assay (reference value: 25.2 to 41.8%). Type of assay: functional. The conditions noted are these: read-out: Activity.
Assay [6] has as its system SH-SY5Y. In words: Inhibition of amyloid beta (1 to 42) (unknown origin)-induced cell death in human SH-SY5Y cells assessed as cell viability at 10 uM preincubated for 3 hrs followed by amyloid beta (1 to 42) addition measured after 24 hrs by MTT assay relative to control. It is filed as functional. The conditions noted are these: read-out: Activity. Put shortly: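 SH-SY5Y cells grown in DMEM with 10% FBS, 1% L-glutamine and antibiotics, seeded at 5×10^3/well. Pretreated 3 h with compound (10 or 50 µM), then Aβ1-42 10 µM added for 24 h. MTT, formazan dissolved in DMSO, A570. Viability as blank-corrected % of untreated control; three independent experiments, mean ± SEM.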

Assay [7] in a line: Metal chelating activity assessed as compound-Mg2+ complex formation at 20 uM after 30 mins by UV-visible spectrophotometric analysis. Put shortly:
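Compound (final 20 µM in methanol) mixed with metal salt (CuCl2, FeSO4, ZnCl2, AlCl3, MgCl2 or CaCl2, final 20 µM in methanol). After 30 min at room temperature, UV spectra recorded from 200 to 500 nm in 1-cm quartz cells on a dual-beam spectrophotometer.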

Activity calls are given as the source filed them. The rule behind the calls is not given here.

Chain of Amyloid-beta precursor protein (Homo sapiens) (P05067 whole entry): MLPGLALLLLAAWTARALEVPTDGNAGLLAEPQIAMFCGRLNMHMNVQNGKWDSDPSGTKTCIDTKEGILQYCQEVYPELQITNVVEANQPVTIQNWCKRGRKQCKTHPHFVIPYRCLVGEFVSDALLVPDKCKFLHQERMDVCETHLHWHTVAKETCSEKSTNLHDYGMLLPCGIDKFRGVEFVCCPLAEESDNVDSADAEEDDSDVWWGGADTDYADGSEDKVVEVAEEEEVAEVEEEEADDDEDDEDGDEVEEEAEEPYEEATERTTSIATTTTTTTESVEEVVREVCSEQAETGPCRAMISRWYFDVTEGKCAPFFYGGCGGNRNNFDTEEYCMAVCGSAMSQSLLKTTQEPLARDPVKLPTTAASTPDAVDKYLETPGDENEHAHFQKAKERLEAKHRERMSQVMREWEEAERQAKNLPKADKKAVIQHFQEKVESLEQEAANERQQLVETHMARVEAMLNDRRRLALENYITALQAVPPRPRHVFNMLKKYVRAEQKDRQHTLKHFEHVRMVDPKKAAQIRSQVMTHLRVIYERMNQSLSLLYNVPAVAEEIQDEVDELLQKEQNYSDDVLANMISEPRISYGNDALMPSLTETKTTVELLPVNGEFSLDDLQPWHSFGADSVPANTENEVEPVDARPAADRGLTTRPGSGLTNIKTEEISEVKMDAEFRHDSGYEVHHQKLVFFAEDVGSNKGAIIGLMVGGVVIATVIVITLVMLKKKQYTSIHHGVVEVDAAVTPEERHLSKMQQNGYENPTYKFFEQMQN
Chain of Acetylcholinesterase (O42275 whole entry): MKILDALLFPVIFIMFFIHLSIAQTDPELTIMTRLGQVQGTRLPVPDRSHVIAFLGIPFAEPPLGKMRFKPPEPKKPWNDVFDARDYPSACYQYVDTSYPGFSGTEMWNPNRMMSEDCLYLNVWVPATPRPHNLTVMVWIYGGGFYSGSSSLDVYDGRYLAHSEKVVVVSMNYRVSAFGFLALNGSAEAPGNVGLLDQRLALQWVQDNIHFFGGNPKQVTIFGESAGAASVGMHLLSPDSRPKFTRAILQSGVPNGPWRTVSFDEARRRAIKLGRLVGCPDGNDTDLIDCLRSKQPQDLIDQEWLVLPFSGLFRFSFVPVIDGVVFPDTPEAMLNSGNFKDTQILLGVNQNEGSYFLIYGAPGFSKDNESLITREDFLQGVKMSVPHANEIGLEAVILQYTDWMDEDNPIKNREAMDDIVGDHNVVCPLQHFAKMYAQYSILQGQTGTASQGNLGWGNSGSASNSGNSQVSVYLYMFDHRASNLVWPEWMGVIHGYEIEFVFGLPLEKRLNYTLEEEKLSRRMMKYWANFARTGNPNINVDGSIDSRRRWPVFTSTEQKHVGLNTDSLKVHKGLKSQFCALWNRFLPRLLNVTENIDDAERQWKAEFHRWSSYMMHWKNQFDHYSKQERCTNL
Chain of Acetylcholinesterase (Electrophorus electricus) (O42275 24-633 limits assumed): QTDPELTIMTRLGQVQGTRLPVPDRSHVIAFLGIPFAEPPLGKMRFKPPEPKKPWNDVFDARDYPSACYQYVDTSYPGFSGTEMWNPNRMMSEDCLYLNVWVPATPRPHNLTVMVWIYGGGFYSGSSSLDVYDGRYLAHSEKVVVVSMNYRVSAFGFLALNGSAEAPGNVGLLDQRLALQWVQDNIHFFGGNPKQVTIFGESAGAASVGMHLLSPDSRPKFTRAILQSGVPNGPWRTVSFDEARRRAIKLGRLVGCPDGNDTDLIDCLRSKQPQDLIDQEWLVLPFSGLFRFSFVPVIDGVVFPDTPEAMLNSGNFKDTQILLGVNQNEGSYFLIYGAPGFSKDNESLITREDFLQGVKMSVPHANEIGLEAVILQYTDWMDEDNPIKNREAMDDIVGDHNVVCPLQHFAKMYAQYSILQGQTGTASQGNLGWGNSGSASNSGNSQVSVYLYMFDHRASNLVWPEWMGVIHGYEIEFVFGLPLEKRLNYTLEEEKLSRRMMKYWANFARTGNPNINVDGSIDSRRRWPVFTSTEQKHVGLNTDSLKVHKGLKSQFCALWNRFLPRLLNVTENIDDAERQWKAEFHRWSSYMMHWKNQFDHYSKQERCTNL

As for `COc1ccc(-c2cc3ccc(OCCCn4cc(CNC(=O)CCCCC5CCSS5)nn4)cc3oc2=O)cc1OC` (configuration not stated), the Activity in assay [1] was 0.5 molar ratio. For the same compound, the IC50 in assay [2] was determined as 16.4 µM. The inhibition entry in assay [3] is “Active”. This compound also gave an inhibition in assay [4] of 51.2%. In addition, in assay [5], the viability at 50 µM worked out at 49.5%. Moreover, the viability at 10 µM in assay [6] was 64.7%. In assay [7], the result was inactive.
